The subject of one experiment is Mycoplasma fermentans. The experiment in a line: Antimycoplasmal activity against Mycoplasma fermentans Pg18 after 24 to 48 hrs by broth microdilution method. The format is functional, Mycoplasmopsis fermentans. In a few lines: (§1)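 Strains were grown in SP-4 broth and stored frozen at -80 C until testing. Broth microdilution with agent concentrations expressed as % v/v. MIC was the lowest concentration preventing the broth colour change when the growth-control tube changed: pH falling from 7.5 to 7.0 for M. fermentans, rising from 6.0 to 6.5 for M. hominis. Incubation was 24–48 h. Each strain was tested six times, plus six more times on different days. Growth and sterility controls were included.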

Experiment [1] concerns Mycoplasmoides pneumoniae. Nature of the experiment: Antimycoplasmal activity against Mycoplasma pneumoniae M129 after 3 to 5 days by broth microdilution method. In general terms: Broth dilution looks for growth in wells or tubes with falling amounts of substance.
Another experiment deals with Metamycoplasma hominis. Nature of the experiment: Antimycoplasmal activity against Mycoplasma hominis PG21 after 24 to 48 hrs by broth microdilution method. Format: functional. In a few lines: as §1

For `C=C(C)[C@H]1CC=C(C)CC1` [D-LIMONENE], the figures for the MIC90 (with Mycoplasma fermentans; in experiment [1]; in the experiment on Metamycoplasma hominis) were 1 %v/v, 0.03 %v/v and 8 %v/v, respectively. The same compound gave an MIC50 in the experiment on Metamycoplasma hominis of 4 %v/v.

On to `C=CC(C)(O)CCC=C(C)C` (configuration not stated) [LINALOOL], for which the MIC90 is 0.06 %v/v against Mycoplasma fermentans, 0.015 %v/v in experiment [1] and 1 %v/v against Metamycoplasma hominis. Further, the MIC50 against Metamycoplasma hominis was determined as 1 %v/v.

`C=CC(C)(CCC=C(C)C)OC(C)=O` (configuration not stated) [LINALYL ACETATE]: the MIC90 was 0.12 %v/v with Mycoplasma fermentans, 0.015 %v/v in experiment [1] and 0.015 %v/v with Metamycoplasma hominis. This compound also displayed an MIC50 against Metamycoplasma hominis of 0.015 %v/v.
